# Experimental data published in ChEMBL document CHEMBL1629713, “Discovery of benzoylisoindolines as a novel class of potent, selective and orally active GlyT1 inhibitors” (Bioorg Med Chem Lett, 2010).
# How the values were obtained:
# [1] = target: T1, Sodium- and chloride-dependent glycine transporter 1 (Homo sapiens, UniProt P48067); assay: Inhibition of human GlyT1
# T1 sequence (P48067 whole entry): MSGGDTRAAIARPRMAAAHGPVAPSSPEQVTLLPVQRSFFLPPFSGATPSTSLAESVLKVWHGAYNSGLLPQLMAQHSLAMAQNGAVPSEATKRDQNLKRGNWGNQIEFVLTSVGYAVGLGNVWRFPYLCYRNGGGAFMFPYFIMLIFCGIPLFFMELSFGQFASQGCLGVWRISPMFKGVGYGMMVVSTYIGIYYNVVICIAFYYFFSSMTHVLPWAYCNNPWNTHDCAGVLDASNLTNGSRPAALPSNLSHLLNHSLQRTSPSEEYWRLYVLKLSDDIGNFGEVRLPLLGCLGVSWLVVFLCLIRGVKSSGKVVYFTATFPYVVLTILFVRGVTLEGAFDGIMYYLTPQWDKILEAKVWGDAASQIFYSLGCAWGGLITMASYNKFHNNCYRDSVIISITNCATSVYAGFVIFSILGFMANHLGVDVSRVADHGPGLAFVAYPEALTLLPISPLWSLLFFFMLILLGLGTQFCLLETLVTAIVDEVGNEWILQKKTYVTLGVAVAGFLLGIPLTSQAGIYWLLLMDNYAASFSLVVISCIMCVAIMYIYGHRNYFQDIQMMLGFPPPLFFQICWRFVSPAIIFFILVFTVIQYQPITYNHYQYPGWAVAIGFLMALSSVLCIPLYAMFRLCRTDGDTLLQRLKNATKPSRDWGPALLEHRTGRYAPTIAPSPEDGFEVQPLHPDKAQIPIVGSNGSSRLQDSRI
# How it was run: (§1)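 [3H]-glycine uptake inhibition in cells transfected with human GlyT1 or human GlyT2 cDNA. EC50 values averaged from at least two independent experiments.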
# [2] = organism: Homo sapiens; assay: Selectivity ratio of EC50 for human GlyT2 to EC50 for human GlyT1
# How it was run: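 Ratio of the two EC50s from a [³H]-glycine uptake inhibition assay run in cells transfected with human GlyT1 cDNA or human GlyT2 cDNA. Each EC50 is the average of at least two independent experiments.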
# [3] = Aqueous solubility of the compound by lyophilisate solubility assay; assay type: physicochemical; settings: buffer
# How it was run: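 LYSA: compound in DMSO solution lyophilized, then dissolved in 0.05 M phosphate buffer pH 6.5, stirred 1 h and shaken 2 h; solubility in µg/ml.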
# [4] = Intrinsic clearance in mouse liver microsomes assessed per mg of protein; assay type: ADME, Microsome
# [5] = system: Mus musculus; assay: Antipsychotic activity in po dosed mouse assessed as inhibition of L-687414-induced hyperlocomotion after 60 mins; assay type: functional; settings: 1 h, read-out: ID50 (the source's name)
# How it was run: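 Mice given compound orally, n = 8 per group; hyperlocomotion induced by L-687,414. Horizontal activity counts recorded over a 60-min period and reported as group means. ID50 (mg/kg) derived from dose-dependent inhibition of the L-687,414-induced response.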
# [6] = target: Cytochrome P450 2C9 (Homo sapiens, UniProt P11712); assay: Inhibition of CYP2C9; assay type: ADME
# Cytochrome P450 2C9, sequence (P11712 whole entry): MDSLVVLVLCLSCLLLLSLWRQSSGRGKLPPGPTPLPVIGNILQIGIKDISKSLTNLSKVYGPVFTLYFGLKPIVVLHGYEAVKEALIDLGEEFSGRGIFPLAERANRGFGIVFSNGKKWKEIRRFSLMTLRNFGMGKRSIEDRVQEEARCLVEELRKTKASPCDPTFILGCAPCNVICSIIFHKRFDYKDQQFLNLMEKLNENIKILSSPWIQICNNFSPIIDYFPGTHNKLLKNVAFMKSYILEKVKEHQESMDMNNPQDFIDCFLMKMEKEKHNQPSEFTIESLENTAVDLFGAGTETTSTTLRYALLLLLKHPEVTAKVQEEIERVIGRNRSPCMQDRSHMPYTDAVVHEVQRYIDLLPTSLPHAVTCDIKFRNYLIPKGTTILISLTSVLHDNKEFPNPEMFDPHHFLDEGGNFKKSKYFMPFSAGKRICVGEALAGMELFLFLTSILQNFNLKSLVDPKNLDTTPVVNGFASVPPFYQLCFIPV
# [7] = Permeability of the compound by PAMPA; assay type: ADME; settings: read-out: permeability
# How it was run: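 PAMPA: permeation constant Pe (10^-6 cm/s) measured through artificial membranes.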
# [8] = Intrinsic clearance in human liver microsomes assessed per mg of protein; assay type: ADME, Microsome
# [9] = target: T2, Sodium- and chloride-dependent glycine transporter 2 (Homo sapiens, UniProt Q9Y345); assay: Inhibition of human GlyT2; how it was run: as §1
# T2 sequence (Q9Y345 whole entry): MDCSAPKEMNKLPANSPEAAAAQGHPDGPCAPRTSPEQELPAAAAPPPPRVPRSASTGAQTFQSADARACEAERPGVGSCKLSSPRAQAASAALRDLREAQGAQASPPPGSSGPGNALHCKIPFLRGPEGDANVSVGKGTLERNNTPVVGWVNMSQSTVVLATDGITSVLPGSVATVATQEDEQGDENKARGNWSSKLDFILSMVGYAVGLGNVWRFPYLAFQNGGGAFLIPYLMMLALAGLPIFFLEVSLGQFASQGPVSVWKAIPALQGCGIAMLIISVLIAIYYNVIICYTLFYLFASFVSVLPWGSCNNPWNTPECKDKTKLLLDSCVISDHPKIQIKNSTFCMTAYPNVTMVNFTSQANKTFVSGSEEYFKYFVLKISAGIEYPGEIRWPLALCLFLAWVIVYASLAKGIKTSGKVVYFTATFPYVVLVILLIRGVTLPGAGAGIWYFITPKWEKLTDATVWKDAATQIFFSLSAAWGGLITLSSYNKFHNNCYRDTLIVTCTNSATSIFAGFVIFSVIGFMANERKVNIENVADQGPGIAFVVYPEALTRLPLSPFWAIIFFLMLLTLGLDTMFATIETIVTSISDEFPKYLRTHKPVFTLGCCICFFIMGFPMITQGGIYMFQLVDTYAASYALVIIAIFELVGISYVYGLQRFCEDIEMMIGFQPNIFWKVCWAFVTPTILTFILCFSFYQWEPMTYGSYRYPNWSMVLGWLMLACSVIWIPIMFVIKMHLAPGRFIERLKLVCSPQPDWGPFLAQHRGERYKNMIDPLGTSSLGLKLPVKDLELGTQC
# [10] = target: Cytochrome P450 3A4 (Homo sapiens, UniProt P08684); assay: Inhibition of CYP3A4; assay type: ADME
# Cytochrome P450 3A4, sequence (P08684 whole entry): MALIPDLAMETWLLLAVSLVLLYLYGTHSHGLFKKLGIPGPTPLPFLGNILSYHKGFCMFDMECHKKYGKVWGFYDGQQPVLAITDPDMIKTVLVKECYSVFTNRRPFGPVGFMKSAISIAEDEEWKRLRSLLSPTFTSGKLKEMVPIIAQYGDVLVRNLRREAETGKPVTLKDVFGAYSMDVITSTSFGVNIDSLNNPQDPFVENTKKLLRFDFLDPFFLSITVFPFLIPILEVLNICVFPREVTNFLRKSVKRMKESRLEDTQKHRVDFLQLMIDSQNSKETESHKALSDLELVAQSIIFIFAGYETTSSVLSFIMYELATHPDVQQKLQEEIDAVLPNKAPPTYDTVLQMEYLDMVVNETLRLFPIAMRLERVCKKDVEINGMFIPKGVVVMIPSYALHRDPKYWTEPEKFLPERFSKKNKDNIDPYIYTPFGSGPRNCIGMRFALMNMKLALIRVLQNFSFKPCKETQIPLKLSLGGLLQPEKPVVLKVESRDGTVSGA
# [11] = target: Cytochrome P450 2D6 (Homo sapiens, UniProt P10635); assay: Inhibition of CYP2D6; assay type: ADME
# Cytochrome P450 2D6, sequence (P10635 whole entry): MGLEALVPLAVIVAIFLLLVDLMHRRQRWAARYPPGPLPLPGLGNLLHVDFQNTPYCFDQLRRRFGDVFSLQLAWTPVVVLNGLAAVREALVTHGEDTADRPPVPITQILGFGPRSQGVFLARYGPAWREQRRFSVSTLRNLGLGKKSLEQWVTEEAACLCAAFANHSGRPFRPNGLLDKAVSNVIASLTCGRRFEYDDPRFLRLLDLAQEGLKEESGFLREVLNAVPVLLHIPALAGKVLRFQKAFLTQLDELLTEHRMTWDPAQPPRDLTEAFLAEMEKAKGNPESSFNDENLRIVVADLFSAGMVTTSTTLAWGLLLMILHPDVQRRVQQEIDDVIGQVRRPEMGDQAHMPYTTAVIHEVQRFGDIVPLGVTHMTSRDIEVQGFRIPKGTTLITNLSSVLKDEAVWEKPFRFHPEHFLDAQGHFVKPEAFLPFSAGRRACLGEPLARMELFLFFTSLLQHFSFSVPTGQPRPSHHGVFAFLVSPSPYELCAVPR
# [12] = Intrinsic clearance in rat liver microsomes assessed per mg of protein; assay type: ADME, Microsome
# How it was run: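 Intrinsic clearance measured in rat liver microsomes, expressed as µL/min/mg protein.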
# [13] = system: Rattus norvegicus; assay: […] in rat striatum assessed as increase of glycine level at 10 mg/kg, po relative to basal level; assay type: functional
# How it was run: (§2)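 Rats dosed 10 mg/kg po, n = 6. Striatal extracellular fluid sampled for glycine over 3 h, expressed as maximal fold increase and fold increase at 3 h. Animals sacrificed at 3 h; plasma and brain drug levels measured at 3 h post dose.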
# [14] = system: Rattus norvegicus; assay: […] in rat striatum assessed as increase of glycine at 10 mg/kg, po after 3 hrs relative to basal level; assay type: functional; how it was run: as §2
# [15] = target: hERG (KCNH2) (Homo sapiens, UniProt Q12809); assay: Inhibition of human ERG at 10 uM by patch clamp assay
# hERG (KCNH2), sequence (Q12809 whole entry): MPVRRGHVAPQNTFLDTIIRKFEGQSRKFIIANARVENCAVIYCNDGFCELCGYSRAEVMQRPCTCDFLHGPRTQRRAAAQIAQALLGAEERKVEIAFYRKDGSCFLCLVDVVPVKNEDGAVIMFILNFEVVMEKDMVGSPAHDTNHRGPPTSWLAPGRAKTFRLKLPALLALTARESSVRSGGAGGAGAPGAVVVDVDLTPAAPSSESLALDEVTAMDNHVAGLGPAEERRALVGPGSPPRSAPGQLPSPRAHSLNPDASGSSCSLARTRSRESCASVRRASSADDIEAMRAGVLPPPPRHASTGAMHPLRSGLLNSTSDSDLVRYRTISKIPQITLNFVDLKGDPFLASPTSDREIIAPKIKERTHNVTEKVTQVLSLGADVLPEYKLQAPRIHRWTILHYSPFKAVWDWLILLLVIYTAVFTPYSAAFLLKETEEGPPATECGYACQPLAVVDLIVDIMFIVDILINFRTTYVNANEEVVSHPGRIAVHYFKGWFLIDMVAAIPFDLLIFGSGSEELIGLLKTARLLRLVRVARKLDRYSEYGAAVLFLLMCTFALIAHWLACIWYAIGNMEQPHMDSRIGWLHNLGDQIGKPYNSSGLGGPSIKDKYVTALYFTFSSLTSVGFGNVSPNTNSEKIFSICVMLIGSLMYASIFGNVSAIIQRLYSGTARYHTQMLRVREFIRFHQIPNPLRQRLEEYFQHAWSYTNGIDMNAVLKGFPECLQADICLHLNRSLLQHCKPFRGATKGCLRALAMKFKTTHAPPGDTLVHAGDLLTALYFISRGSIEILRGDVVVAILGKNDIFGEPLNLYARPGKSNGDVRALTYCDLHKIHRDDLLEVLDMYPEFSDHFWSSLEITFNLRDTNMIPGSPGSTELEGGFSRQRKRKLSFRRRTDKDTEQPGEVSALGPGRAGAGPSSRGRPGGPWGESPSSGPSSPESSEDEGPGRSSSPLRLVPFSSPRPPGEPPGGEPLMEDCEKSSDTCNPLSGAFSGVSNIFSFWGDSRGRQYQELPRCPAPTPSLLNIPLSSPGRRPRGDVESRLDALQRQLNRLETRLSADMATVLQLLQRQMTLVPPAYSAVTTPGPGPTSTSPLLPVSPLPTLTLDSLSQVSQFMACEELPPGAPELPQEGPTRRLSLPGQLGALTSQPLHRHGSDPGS
# How it was run: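 hERG block measured by patch clamp at 10 µM; values averaged from at least two independent experiments.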
# [16] = Oral bioavailability in rat at 6.8 mg/kg; assay type: ADME, organism-based; settings: in vivo
# How it was run: (§3)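 Single-dose rat PK with iv doses of 1.7, 2.0 or 2.2 mg/kg and po doses of 2, 5.7 or 6.8 mg/kg. CL, Vss, oral bioavailability, terminal half-life and brain/plasma ratio determined; values averaged from two independent experiments.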
# [17] = Drug level in rat plasma at 10 mg/kg after 3 hrs; assay type: ADME, organism-based; design: dose 10 mg/kg; how it was run: as §2
# [18] = target: T2, Sodium- and chloride-dependent glycine transporter 2; assay: Inhibition of human GlyT2 expressed in CHO cells assessed as inhibition of [3H]glycine uptake by liquid scintillation counting; assay type: cell-based; how it was run: as §1
# [19] = target: T1, Sodium- and chloride-dependent glycine transporter 1; assay: Inhibition of human GlyT1 expressed in CHO cells assessed as inhibition of [3H]glycine uptake by liquid scintillation counting; assay type: cell-based; how it was run: as §1
# [20] = Volume of distribution at steady state in rat at 2.2 mg/kg, iv; assay type: ADME, organism-based; design: dose 2.2 mg/kg, route intravenous; settings: in vivo, read-out: Vdss; how it was run: as §3
# [21] = Terminal half life in rat at 6.8 mg/kg, po; assay type: ADME, organism-based; design: dose 6.8 mg/kg, route oral; settings: in vivo, read-out: beta t1/2 (converted); how it was run: as §3
# [22] = Clearance in rat at 2.2 mg/kg, iv; assay type: ADME, organism-based; design: dose 2.2 mg/kg, route intravenous; settings: in vivo; how it was run: as §3
# [23] = Ratio of drug level in brain to plasma in rat at 6.8 mg/kg, po; assay type: ADME, organism-based; design: dose 6.8 mg/kg, route oral; settings: read-out: BPR
# [24] = Drug level in rat brain at 10 mg/kg after 3 hrs; assay type: ADME, organism-based; design: dose 10 mg/kg; settings: read-out: Drug uptake; how it was run: as §2
# [25] = Terminal half life in rat at 5.7 mg/kg, po; assay type: ADME, organism-based; design: dose 5.7 mg/kg, route oral; settings: in vivo, read-out: beta t1/2 (converted); how it was run: as §3
# [26] = Clearance in rat at 1.7 mg/kg, iv; assay type: ADME, organism-based; design: dose 1.7 mg/kg, route intravenous; settings: in vivo; how it was run: as §3
# [27] = Oral bioavailability in rat at 5.7 mg/kg; assay type: ADME, organism-based; settings: in vivo; how it was run: as §3
# [28] = Ratio of drug level in brain to plasma in rat at 5.7 mg/kg, po; assay type: ADME, organism-based; design: dose 5.7 mg/kg, route oral; settings: read-out: BPR
# [29] = Volume of distribution at steady state in rat at 1.7 mg/kg, iv; assay type: ADME, organism-based; design: dose 1.7 mg/kg, route intravenous; settings: in vivo, read-out: Vdss; how it was run: as §3
solubility [3] [mg/mL],Papp [7] [nm/s],microsomal CLint [12] [µL/min/mg],concentration at 3 h [17] [µg/mL],EC50 [18] [µM],EC50 [19] [µM],concentration at 3 h [24] [µg/mL],SMILES,ED50 [5] [mg/kg],fold change (FC) [13],fold change (FC) [14],inhibition at 10 µM [15] [%],also measured
< 0.001,44,–,–,–,–,–,C[C@H](Oc1ccc(S(C)(=O)=O)cc1C(=O)N1Cc2ccc(Cl)cc2C1)C(F)(F)F,20,–,–,–,EC50 [1]: 0.135 µM; Ratio EC50 [2]: > 200; microsomal CLint [4]: 23.3 µL/min/mg; IC50 [6]: > 38 µM; microsomal CLint [8]: 2.4 µL/min/mg; EC50 [9]: 30 µM; IC50 [10]: > 38 µM; IC50 [11]: > 38 µM
0.076,33,13.9,0.48,> 30,0.014,0.274,C[C@H](Oc1ccc(S(C)(=O)=O)cc1C(=O)N1Cc2ccc(C3CCOCC3)cc2C1)C(F)(F)F,0.5,2.1,2,23,bioavailability [16]: 65%; Vd [20]: 3.7 L/kg; half-life [21]: 3.2 h; clearance [22]: 1.26 L/h/kg; Kp [23]: 0.6
0.191,42,18.9,0.279,> 30,0.028,0.159,CC(C)Oc1ccc(S(C)(=O)=O)cc1C(=O)N1Cc2ccc(C3CCOCC3)cc2C1,0.5,1.9,1.5,10,half-life [25]: 1.6 h; clearance [26]: 1.32 L/h/kg; bioavailability [27]: 40%; Kp [28]: 0.6; Vd [29]: 2 L/kg
